These results are taken from ChEMBL document CHEMBL1135632, “Synthesis and investigation of conformationally restricted analogues of lavendustin A as cytotoxic inhibitors of tubulin polymerization” (J Med Chem, 2002).

Usually GI50 stands for the concentration giving 50% growth inhibition. The low end stands for more potent growth inhibition, the high end for less potent growth inhibition. Broadly, the IC50 is the concentration at which inhibition is half-maximal.

The species named for data set [1] is Homo sapiens. The data set can be described thus: Cytotoxicity against renal SN12C. The data set is classed as functional. Summed up:
(§1)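 NCI human cancer cell line screen. Compounds were tested from 10^-4 to 10^-8 M, and GI50 was taken as the concentration giving 50% growth inhibition. Agents whose mean graph midpoint across about 55 lines was 10 μM or less on the first determination were assayed a second time, with standard deviations calculated. Agents above 10 μM were not evaluated further.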

Data set [2] is filed under the species Homo sapiens. The data set can be described thus: Cytotoxicity against lung HOP-62. The data set is classed as functional. The method, boiled down:
as §1

The species entered for data set [3] is Homo sapiens. As to the kind of experiment: Cytotoxicity against prostate DU-145. The following applies: DU-145, Prostate gland. The data set is classed as functional. The method, boiled down: as §1
The species named for data set [4] is Homo sapiens. The data set can be described thus: Cytotoxicity against ovarian OVCAR-3. It counts as functional. The method, boiled down: as §1
Data set [5] is described as follows: (§2) Cytotoxicity against leukemia CCRF-CEM. It counts as functional. Particulars: Homo sapiens. Summed up:
as §1

The species named for data set [6] is Homo sapiens. As to the kind of experiment: Cytotoxicity against CNS SF-539. The data set is classed as functional. Particulars: CNSSF-539. Summed up: as §1
Data set [7] is filed under the species Homo sapiens. The data set can be described thus: Cytotoxicity against colon HCT116. It counts as functional. The following applies: HCT-116. Summed up:
as §1

The species entered for data set [8] is Homo sapiens. The data set can be described thus: Cytotoxicity against melanoma UACC-62. The data set is classed as functional. Summed up:
as §1

For data set [9], the species on record is Homo sapiens. As to the kind of experiment: Cytotoxicity against breast MDA-MB-435. It counts as functional. The method, boiled down:
as §1

In data set [10] the target is Tubulin (Bos taurus, UniProt Q6B856+Q862L2+Q862F3). As to the kind of experiment: Inhibition of tubulin polymerization at concentration 10 uM. It counts as functional.
For data set [11], the target named is Tubulin (Bos taurus). As to the kind of experiment: Inhibition of tubulin polymerization at concentration 10 uM.
The nature of data set [12]: as §2. It counts as cell-based. Particulars: human, CCRF-CEM leukemia cells.

With `Oc1ccc(O)c(CNc2ccc(O)c(/C=C\CCc3ccccc3)c2)c1`, the GI50 in data set [1] stood at 17.8 µM; in [2] it was 20.5 µM; in data set [3], 34 µM; in data set [4] it was 21.9 µM; in data set [5] it was 0.7 µM; in data set [6] it was 11.6 µM. The values for the GI50 in [7], in data set [8] and in data set [9] were 19.3 µM, 15.9 µM and 17.1 µM, respectively. Also, the IC50 in data set [10] worked out at 3.7 µM.

In the case of `O=C(NCCc1ccccc1)c1cc(NCc2cc(O)ccc2O)ccc1O`, the GI50 in data set [1] worked out at 18 µM; in data set [2], 20 µM; in data set [3] it was 16 µM; in data set [4], 7.7 µM; in data set [5] it was 2.7 µM; in [6], 17 µM. For the same compound, the values for the GI50 in data set [7], in data set [8] and in [9] were 18 µM, 14 µM and 19 µM, respectively. In data set [10], this compound returned an IC50 of 3.6 µM.

As to `Oc1ccc(O)c(CNc2ccc(O)c(/C=C/CCc3ccccc3)c2)c1`, the concentration for 50% growth inhibition (GI50) in data set [1] is 21.4 µM; in data set [2], 35.4 µM; in data set [3], 18.7 µM; in data set [4] it was 20.4 µM; in data set [5] it was 1.1 µM; in data set [6], 16.3 µM. In addition, the 50% growth inhibitory concentration (GI50) in [7] was found to be 30.4 µM; in [8], 18 µM; in data set [9], 5.7 µM. The IC50 in [10] was 7.2 µM.

Regarding `O=C1c2c(O)ccc(NCc3cc(O)ccc3O)c2CN1CCc1ccccc1`, the GI50 turned out to be 12.9 µM in [1]; 26.8 µM in data set [2]; 14.5 µM in data set [3]; 6.2 µM in data set [4]; 2.3 µM in [5]; 23.1 µM in data set [6]. For the same compound, the figures for the concentration for 50% growth inhibition (GI50) in data set [7], in [8] and in [9] were 19.9 µM, 10.1 µM and 14.8 µM, respectively. For the same compound, the half-maximal inhibitory concentration (IC50) in data set [10] is 7.4 µM.

The compound `COc1ccc(NCc2cc(O)ccc2O)c2c1C(=O)N(CCc1ccccc1)C2` showed a half-inhibitory concentration (IC50) in data set [11] of 9.5 µM.

On to `O=C(NCCc1ccc(F)cc1)c1cc(NCc2cc(O)ccc2O)ccc1O`, for which the GI50 in data set [1] came out at 0.58 µM; in [2], 0.28 µM; in data set [3], 0.27 µM; in [4], 0.15 µM; in [5] it was 0.22 µM; in [6], 0.32 µM. For the same compound, the 50% growth inhibitory concentration (GI50) in data set [7] stood at 0.33 µM; in data set [8], 0.41 µM; in [9], 0.047 µM. Further, in data set [10], the half-inhibitory concentration (IC50) worked out at 4 µM.

In the case of `CCCCCCNC(=O)c1cc(NCc2cc(O)ccc2O)ccc1O`, the concentration for 50% growth inhibition (GI50) in [1] is 6.1 µM; in data set [2] it was 19 µM; in [3], 15 µM; in data set [4], 4 µM; in data set [5] it was 0.56 µM; in data set [6] it was 2.3 µM. Moreover, the GI50 in data set [7] was found to be 17 µM; in [8], 12 µM; in data set [9], 15 µM. For the same compound, the IC50 in data set [10] was found to be 3.6 µM.

For `CCCCCCn1c(=O)oc2ccc(NCc3cc(O)ccc3O)cc2c1=O`, the 50% growth inhibitory concentration (GI50) in data set [1] came to 4.2 µM; in data set [2] it was 14.8 µM; in [3], 13.8 µM; in data set [4], 1.7 µM; in [5] it was 0.27 µM; in data set [6] it was 2.4 µM. Also, the GI50 in data set [7] turned out to be 3.2 µM; in [8], 3.2 µM; in data set [9] it was 3.9 µM. Besides, the half-inhibitory concentration (IC50) in data set [10] stood at 6 µM.

Regarding `O=c1oc2ccc(NCc3cc(O)ccc3O)cc2c(=O)n1CCc1ccc(F)cc1`, the GI50 in data set [1] was found to be 6.6 µM; in data set [2], 17.2 µM; in data set [3] it was 17.7 µM; in data set [4], 2.8 µM; in [5], 0.78 µM; in data set [6], 5.1 µM. Also, the GI50 in data set [7] amounted to 4.2 µM; in data set [8], 7 µM; in [9], 4.9 µM. In data set [10], this compound gave a 50% inhibitory concentration (IC50) of 6.8 µM.

`O=c1oc2ccc(NCc3cc(O)ccc3O)cc2c(=O)n1CCc1ccccc1`: the GI50 is 9.6 µM in data set [1]; 21.4 µM in data set [2]; 15.3 µM in data set [3]; 3.6 µM in data set [4]; 1.3 µM in [12]; 8.9 µM in [6]. The GI50 in data set [7] turned out to be 4.6 µM; in data set [8], 6 µM; in data set [9], 5.6 µM. The compound further had an IC50 in data set [10] of 8.3 µM.

With `O=C1c2c(O)ccc(NCc3cc(O)ccc3O)c2CN1CCc1ccc(F)cc1`, the 50% growth inhibitory concentration (GI50) in data set [1] is 16 µM; in data set [2], 19.6 µM; in data set [3], 24.6 µM; in data set [4], 8.8 µM; in data set [5], 1.8 µM; in [6] it was 14.4 µM. Also, the 50% growth inhibitory concentration (GI50) in data set [7] amounted to 18.7 µM; in data set [8], 13.3 µM; in data set [9] it was 15.6 µM. Moreover, the IC50 in data set [10] came to 5.9 µM.

With `COc1ccc(NCc2cc(O)ccc2O)c2c1C(=O)N(CCc1ccc(F)cc1)C2`, the concentration for 50% growth inhibition (GI50) in data set [1] came to 20.4 µM; in data set [2], 31.4 µM; in data set [3], 16.1 µM; in data set [4] it was 8.4 µM; in [5], 3.4 µM; in [6], 14.4 µM. Besides, the GI50 in [7] is 20.4 µM; in [8] it was 19.1 µM; in data set [9], 14 µM. Also, in data set [10], the concentration for half-maximal inhibition (IC50) was 5.9 µM.
